HSF-1 act = increases HSF-1 driven luciferase reporter signal; NIH3T3-HGL HSF-1 luciferase reporter, MG132, 8 h; 100% = twice DMSO control signal; activation, % at 9 µM; 300,000 compounds, 1.7% hits;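 active = mean replicate activation of at least 50% with a set share of replicates each reaching 50%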
HSP90 inh = blocks HSP90-mediated luciferase refolding in reticulocyte lysate. Rabbit reticulocyte lysate, luciferase refolding luminescence, 3 h. inhibition, % at 5.6 µM. 290,000 compounds, 0.91% hits. AID 1789;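 active = inhibition above the screen-wide mean plus 3 SD, computed separately per campaign, cut at about 16% in these data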;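 also: inhibitors lower the luminescence because luciferase stays unfolded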
HCV NS3 hel inh = HCV NS3 helicase inhibition. inhibition, % at 10.9 µM. AID 1800. NS3 helicase DNA unwinding, Cy5 molecular beacon fluorescence. 290,000 compounds, 0.56% hits;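 active = inhibition above the mean of all tested compounds plus 3 SD, set per campaign, cut at about 35% in these data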
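Assay system: hepatitis C virus NS3 helicase domain fragment enzyme. Also added: annealed dual-labelled DNA beacon duplex, ATP-started. Timing: 1 h reaction at 25 °C, ATP-initiated. Technique: Cy5 fluorescence at 0 and 60 min, beacon hairpin quenching. Evaluation: % inhibition of unwinding. Replication: one well per compound.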
HCV core dimer = HCV core protein dimerization inhibition; TR-FRET GST/Flag-core106 dimerization, 1536-well; inhibition, % at 5 µM; 300,000 compounds, 0.33% hits; AID 1899;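 active = inhibition above the mean of all tested compounds plus 3 SD, set per screening campaign, cut at about 45% in these data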
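System – GST-tagged and Flag-tagged HCV core protein residues 1-106 · Repeats – one well for each compound · Technique – TR-FRET 671 and 617 nm emission · Doses – one concentration, 5 µM, in 0.5% DMSO · Times – 4 h, 22.5 °C incubation · Also added – Eu donor and XL665 acceptor anti-tag antibodies · Measure – percent inhibition of core106 dimerization signal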
HSF1 inhib = HSF1 inhibition; NIH3T3-HGL HSE-luciferase, MG132-induced, luminescence 8 h; active compounds read low; activity change, negative = inhibition, % at 7.5 µM (by protocol); 300,000 compounds, 0.77% hits; AID 2098;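 active = more than half of replicate wells show activity change below -50%, luminescence cut by over half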;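 also: luciferase reports HSF-1 transcriptional activity via heat shock element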
DNA FID counter-1 = counter-screen for HCV NS3 helicase inhibitors: DNA intercalator displacement. DNA fluorescent intercalator displacement, fluorescence. inhibition, % at 7.9 µM. 290,000 compounds, 0.17% hits;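 also: higher means more ethidium bromide displaced from hairpin DNA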
NS3 hel confirm = confirmation of Hepatitis C virus NS3 helicase inhibitors | shares compounds with HCV NS3 hel inh | NS3 helicase DNA unwinding, Cy5 molecular beacon fluorescence | inhibition, % at 10.9 µM | 1,600 compounds, 31% hits;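 active = inhibition above the mean of all tested compounds plus 3 SD, cutoff set per campaign, cut at about 36% in these data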
DNA FID counter-2 = displaces DNA intercalator in HCV helicase counter-screen; shares compounds with HCV NS3 hel inh; DNA fluorescent intercalator displacement, fluorescence; inhibition, % at 7.9 µM; 1,600 compounds, 4% hits; AID 1945;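 also: higher means more displacement of ethidium bromide from the DNA hairpin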
Large screens that a line does not name were inactive (follow-up assays come after a bar, where shown). The list is not random: actives were taken first. Their share in the collection is about 3.9%. Rule as the data show it, unless noted: active = inhibition above about 37%; inactive = the rest.

CC1=C(C(=O)Nc2ccccc2F)C(c2cccs2)NC(=S)N1 (stereo unspecified)	none
COc1ccc(-c2cc(C(=O)OC(C)C(=O)Nc3c(C)n(C)n(-c4ccccc4)c3=O)c3ccccc3n2)cc1 (stereo unspecified)	none
COC(=O)[C@H]1CCCN1C(=O)Nc1cccc(Oc2c(F)c(F)c(F)c(F)c2F)c1	none (no result: HSF-1 act, HSF1 inhib)
CN(C)C(CNc1ncnc2sccc12)c1cccs1 (stereo unspecified)	HCV NS3 hel inh 74 | NS3 hel confirm inactive | DNA FID counter-2 inactive
O=C(O)c1ccc(NC(=S)NC(=O)c2cccc(COc3ccccc3)c2)cc1	HCV NS3 hel inh 36 | NS3 hel confirm 70 | DNA FID counter-2 inactive
CCOc1ccccc1-c1c2cc(O)c(=O)cc-2oc2cc(O)c(O)cc12	HCV NS3 hel inh 52 (no result: HSF-1 act, HCV core dimer, HSF1 inhib) | NS3 hel confirm 94 | DNA FID counter-2 inactive
CCc1ccc(S(=O)(=O)/N=C2\C=CC(=O)c3ccccc32)cc1	none
CCn1c(=O)c(CCC(=O)NCC2CCCO2)c(C)c2c(C)nn(-c3ccc(C)cc3)c21 (stereo unspecified)	HCV NS3 hel inh 37 | NS3 hel confirm inactive | DNA FID counter-2 inactive
O=S(=O)(O)c1cccc2c(N=Nc3ccc(O)c4ncccc34)cccc12	HCV NS3 hel inh 84 | NS3 hel confirm 77 | DNA FID counter-2 inactive
CNC(=O)c1c(NC(=O)CCS(=O)(=O)c2ccc(C)cc2)sc(C)c1C	none (no result: HSP90 inh, HCV NS3 hel inh, DNA FID counter-1)
NNC(=O)c1oc2nc(-c3ccco3)cc(-c3ccco3)c2c1N	HCV NS3 hel inh 51 | NS3 hel confirm inactive | DNA FID counter-2 inactive
NS(=O)(=O)c1cc(C(=O)NC2CCSc3ccccc32)ccc1Cl (stereo unspecified)	HCV NS3 hel inh 84 | NS3 hel confirm 74 | DNA FID counter-2 inactive
Cc1ccc(C2=NS(=O)(=O)N(C)C(C(=O)NCc3cccs3)=C2)cc1	none
COc1ccc(CCNC(=O)C2CC(=O)N(C3CCCCC3)C2)cc1OC (stereo unspecified)	HCV NS3 hel inh 96 | NS3 hel confirm inactive | DNA FID counter-2 inactive
COc1ccc(CCNc2oc(-c3ccccc3OC)nc2C#N)cc1OC	none
Cc1csc2ncnc(N3CCN(C(=O)Nc4ccc(OC(F)(F)F)cc4)CC3)c12	none
CCC(C)NC(=O)c1cc2cc3ccc(OC)cc3nc2o1 (stereo unspecified)	HSF-1 act 63, HCV NS3 hel inh 38 | NS3 hel confirm inactive | DNA FID counter-2 inactive
CC1CCCCN1C(=O)Cn1cc(C(=O)c2ccco2)c2ccccc21 (stereo unspecified)	HCV NS3 hel inh 38 | NS3 hel confirm inactive | DNA FID counter-2 inactive
COc1ccc(C)cc1NC(=O)NCc1ccc(F)cc1	none
CCCOc1ccc(-c2c(C(=O)N/N=C/c3ccc(C)cc3)nnn2-c2nonc2N)cc1	none
Cc1cccc(OCC(=O)N/N=C/C=C/c2ccco2)c1	HCV NS3 hel inh 43 | NS3 hel confirm inactive | DNA FID counter-2 inactive
CC1=NN(C(N)=S)C(=O)C1N=Nc1ccccc1O (stereo unspecified)	HCV NS3 hel inh 42.5 | NS3 hel confirm inactive | DNA FID counter-2 inactive
COc1ccc(NC(=O)CN(C)C(=O)CCCc2nc3ccccc3s2)cc1	none (no result: HSP90 inh, HCV NS3 hel inh, DNA FID counter-1)
NNC(=O)c1ccc(Cn2cc(Cl)cn2)cc1	none
NS(=O)(=O)c1ccc(N2CCN(CCOc3ccc(Cl)cc3)CC2)nc1	none
CC(C)(CNC(=O)c1cccc(S(=O)(=O)Nc2ccc(Br)cc2)c1)N1CCOCC1	none (no result: HSP90 inh, HCV NS3 hel inh, DNA FID counter-1)
CC(=O)N[C@@H](Cc1c[nH]c2ccccc12)C(=O)NCCc1ccc(S(N)(=O)=O)cc1	none
COCCn1c(=O)[nH]c(=O)c2c1nc(-c1ccc(-c3ccc(Cl)cc3[N+](=O)[O-])o1)n2Cc1ccccc1	HCV NS3 hel inh 36, HCV core dimer 55 | NS3 hel confirm inactive | DNA FID counter-2 inactive
N#C/C(=C\c1ccccc1)C(=O)Nc1ccccn1	none
C=C(C)c1cccc(C(C)(C)NC(=O)N(Cc2ccccc2)Cc2ccco2)c1	none
Cc1cccc(-n2cnc3sc(C)c(C)c3c2=O)c1	none
Cc1ccc(Cn2c(/C=C/c3ccco3)nc3ccccc32)cc1	HCV NS3 hel inh 43 | NS3 hel confirm inactive | DNA FID counter-2 inactive
O=C(O)c1ccc(-c2ccco2)n1Cc1ccccc1	HCV NS3 hel inh 45.3 | NS3 hel confirm inactive | DNA FID counter-2 inactive
Cc1ccc(-c2csc(Cc3nc(-c4ccc5c(c4)CCC(=O)N5)cs3)n2)cc1	HCV NS3 hel inh 40 | NS3 hel confirm inactive | DNA FID counter-2 inactive
O=C(O)CN1C(=O)/C(=C\c2cc(Br)ccc2OCc2ccccc2Cl)SC1=S	HCV NS3 hel inh 47 | NS3 hel confirm 69 | DNA FID counter-2 48
CC(C)CNC(=O)c1nn(Cc2ccccc2)c(=O)c2ccccc12	none
CN(Cc1nccn1C)C(=O)c1ccc(OC2CCN(CCc3ccccc3)CC2)cc1	none
Cc1[nH]n(C(N)=S)c(=O)c1N=Nc1cccc(Cl)c1	HCV NS3 hel inh 58 | NS3 hel confirm inactive | DNA FID counter-2 inactive
O=C(Nc1nnc(C(F)(F)F)s1)c1ccc(N2C(=O)C3C4C=CC(C4)C3C2=O)cc1 (stereo unspecified)	none
COc1ccc(S(=O)(=O)N2CCC(C(=O)NCCC(=O)Nc3cccc(Cl)c3)CC2)cc1	none
COC(=O)c1cc(N=Cc2c(O)c3ccccc3oc2=O)cc(C(=O)OC)c1	HCV NS3 hel inh 40 | NS3 hel confirm inactive | DNA FID counter-2 inactive
CC1(C)Cc2nc3sc(C(=O)O)c(N)c3cc2CS1	HCV NS3 hel inh 48 | NS3 hel confirm inactive | DNA FID counter-2 inactive
O=C(c1ccco1)N1CCN(c2ccc(S(=O)(=O)N3CCCC3)cc2)CC1	none
O=S(=O)(c1ccc2ccccc2c1)N1CCOCC1	none
COc1ccc(OC)c(-c2c3cc(O)c(=O)cc-3oc3cc(O)c(O)cc23)c1	HCV NS3 hel inh 44 (no result: HSF-1 act, HSF1 inhib) | NS3 hel confirm 87 | DNA FID counter-2 inactive
COc1ccc(-c2cc(Cl)cc3c(=O)c4ccccc4n(C)c23)cc1F	HCV NS3 hel inh 67 | NS3 hel confirm inactive | DNA FID counter-2 inactive
O=[N+]([O-])c1cc([N+](=O)[O-])c2cc3ccccc3nc2c1	HSF-1 act 139, HCV NS3 hel inh 36 | NS3 hel confirm inactive | DNA FID counter-2 inactive

Source: PubChem (several laboratories)
